{"source": "paper PMC2659781", "about": "(Drug metabolism and disposition: the biological fate of …, 2008)", "key": {"[1]": {"conditions": "ref Nakamura et al., 2003, cited from earlier work"}, "[2]": {"system": "20-HETE formation in rat brain cortical microsomes", "assay": "Inhibition of 20-HETE formation in rat brain cortical microsomes", "assay_type": "biochemical", "conditions": "for 20-HETE formation rate, % of control incubation: HET0016 48.5 nM, 100 μM arachidonic acid"}, "[3]": {"system": "brain cortical 20-HETE tissue concentrations", "assay": "Brain cortical 20-HETE tissue concentration after iv HET0016", "assay_type": "in vivo, rat"}, "[4]": {"assay": "Aqueous solubility of HET0016 in ddH2O and 15% HPβCD", "assay_type": "physicochemical"}, "[5]": {"system": "20-HETE formation in brain cortical microsomes", "assay": "Ex vivo 20-HETE formation in brain cortical microsomes from treated rats", "design": "species or system rat", "conditions": "1 mg/kg iv, one hour after dosing, incubated in the absence of inhibitor", "method_in_brief": "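Rats got 1 mg/kg test compound iv or vehicle (n = 6 per group); cortex was taken 1 h post-dose. Microsomes were made by differential centrifugation in pH 7.4 tris/KCl/DTT/EDTA/20% glycerol buffer with PMSF and BHT. 325μg protein was incubated without added inhibitor in 0.12 M potassium phosphate/5mM MgCl2 with 100μM arachidonic acid. NADPH 1mM was added at start and at 30 min; 37°C, 60 min. 20-HETE d6 internal standard, diethyl ether extraction, MS.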"}, "[6]": {"conditions": "1 hour after intraperitoneal 10 mg/kg dose in lecithin; ref Poloyac et al., 2006; cited from earlier work"}}, "note": "Entries after “also recorded” stand apart in the source; their conditions may differ.", "data": [{"smiles": "CCCCc1ccc(N=CNO)c(C)c1", "note": "[HET0016, N-Hydroxy-N′-(4-n-butyl-2-methylphenyl)formamidine]", "values": [{"measurement": "stability", "setting": "[1]; acidic pH", "value": "instability"}, {"measurement": "aqueous solubility", "setting": "[1]; neutral pH", "value": "poor aqueous solubility"}, {"measurement": "reduction in 20-HETE formation rate", "setting": "[2]; HET0016 30 nM", "value": "~ 70%"}, {"measurement": "20-HETE formation rate, % of control incubation", "setting": "[2]; with 10 minute pre-incubation", "value": "4.92 ± 0.19", "unit": "%"}, {"measurement": "20-HETE formation rate, % of control incubation", "setting": "[2]; without pre-incubation", "value": "4.89 ± 0.46", "unit": "%"}, {"measurement": "concentrations of HET0016 required for 20-HETE inhibition in the rat brain", "setting": "[2]; in vitro", "value": "30 to 90", "unit": "nM"}, {"measurement": "need for metabolic activation to inhibit 20-HETE formation", "setting": "[2]; pre-incubation versus no pre-incubation", "value": "does not require metabolic activation"}, {"measurement": "mechanism of inhibition of 20-HETE formation", "setting": "[2]; rat brain cortical microsomes, 24 nM HET0016, arachidonic acid up to 120 μM", "value": "non-competitive inhibitor; also recorded: non-competitive inhibition"}, {"measurement": "time 20-HETE tissue concentrations remained significantly reduced", "setting": "[3]; 1 mg/kg iv", "value": 60, "unit": "min"}, {"measurement": "time of return of 20-HETE to control levels", "setting": "[3]; 1 mg/kg iv", "value": "≤ 24", "unit": "h"}, {"measurement": "time to reduction of brain 20-HETE after administration", "setting": "[3]; 1 mg/kg iv", "value": "≤ 5", "unit": "min"}, {"measurement": "20-HETE concentration recovery (of control)", "setting": "[3]; 1 mg/kg iv, 180 minutes", "value": 70, "unit": "%"}, {"measurement": "20-HETE concentrations in brain tissue of treated animals (chromatograms)", "setting": "[3]; data not shown", "value": "near or below the limits of detection"}, {"measurement": "rat brain 20-HETE concentration after dosing", "setting": "[3]; single iv dose 1 mg/kg, HPβCD formulation, from 289 pmol/g", "value": 91, "unit": "pmol/g"}, {"measurement": "solubility at 48 h", "setting": "[4]; 15% HPβCD", "value": "453 ± 63.3", "unit": "µg/mL"}, {"measurement": "solubility at 48 h", "setting": "[4]; distilled, deionized water", "value": "34.2 ± 31.2", "unit": "µg/mL"}, {"measurement": "ex vivo 20-HETE formation in microsomes of treated animals", "setting": "[5]", "value": "persistent inhibition"}, {"measurement": "brain concentration as % of plasma concentration", "setting": "[6]", "value": "less than 10%"}]}]}
